Values joined by “and” are separate entries in the source; they are usually repeats but may differ in a detail not shown here. Equal entries are not always repeated. Marks after values point to notes of the source that are not given here.
Experiments:
[1] = tested on: patients with acute myeloid leukemia (AML); experiment: Phase 1 dose escalation, week-on week-off oral tipifarnib: toxicity, DLT and MTD; assay type: in vivo, human
In short: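 Adult patients with AML (M3 excluded) received oral test compound twice daily on days 1–7 and 15–21 of 28-day cycles in 3+3 cohorts. AEs were graded by NCI CTCAE v3.0 from clinic review and patient diaries. DLT was any possibly drug-related […] nonhematologic toxicity (excluding palliated GI events and corrected electrolytes), or non-reversible grade 4 hematologic toxicity without blasts. MTD was ≤1 of 6 with DLT in cycle 1.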

MDS = conditions: above 400 mg bid, 21-day bid dosing; ref [6]; cited from earlier work
[2] = tested on: acute myeloid leukemia (AML); experiment: Phase 1 dose escalation: clinical response; assay type: in vivo, human
In short: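 Bone marrow aspiration and biopsy were done within two weeks before therapy and repeated on days 26–28 of each 28-day cycle. Blood counts were taken at least weekly. Response was scored by International Working Group criteria. Intra-patient escalation was allowed if no CR after cycle 1. Patients without PR or clinical improvement after 6 cycles were deemed treatment failures.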

solid tumor = conditions: 900 mg bid dose level, week-on, week-off; ref [7]; cited from earlier work
farnesyl transferase = conditions: correlative studies in patients; ref [6]–[8]; cited from earlier work
advanced cancer = conditions: 5-day, every 12 hour dosing; highest dose level 1300 mg twice daily for five days; ref [4]; cited from earlier work
[3] = tested on: myeloid and lymphoid leukemias; conditions: ref [2], cited from earlier work
[4] = tested on: previously untreated AML or MDS; conditions: 600 mg bid, 21 day schedule, older patients with previously untreated AML or MDS; ref [5]; cited from earlier work
[5] = Plasma pharmacokinetics of tipifarnib, LCMS/MS, non-compartmental analysis; assay type: in vivo, human
[6] = 1200 mg bid, Subsequent courses
[7] = AUC12h Day 5 / AUC12h Day 1, 1400 mg bid
[8] = Day 1, 1200 mg, plasma, individual subjects 4-10

Cn1cncc1[C@@](N)(c1ccc(Cl)cc1)c1ccc2c(c1)c(-c1cccc(Cl)c1)cc(=O)n2C [tipifarnib, Tipifarnib]
# DLTs ([1]; 400 mg bid): 1 | DLT descriptions ([1]; 400 mg bid): hepatic | # DLTs ([1]; 1200 mg bid): 1 | DLT descriptions ([1]; 1200 mg bid): renal | ALT, SGPT toxicity, Grade 2 ([1]; 1200 mg bid, Course 1): 2 | Anorexia, Grade 2 ([1]; 1200 mg bid, Course 1): 2 | Bilirubin toxicity, Grade 2 ([1]; 1200 mg bid, Course 1): 2 | Creatinine toxicity, Grade 2 ([1]; 1200 mg bid, Course 1): 2 | Creatinine toxicity, Grade 3 ([1]; 1200 mg bid, Course 1): 1 | Dehydration, Grade 2 ([1]; 1200 mg bid, Course 1): 1 | Fatigue, Grade 2 ([1]; 1200 mg bid, Course 1): 3 | Hypoalbuminemia, Grade 2 ([1]; 1200 mg bid, Course 1): 2 | Nausea, Grade 2 ([1]; 1200 mg bid, Course 1): 1 | Nausea, Grade 3 ([1]; 1200 mg bid, Course 1): 1 | Rash / desquamination, Grade 2 ([1]; 1200 mg bid, Course 1): 1 | Vomiting, Grade 2 ([1]; 1200 mg bid, Course 1): 2 | ALT, SGPT toxicity, Grade 3 [1, 6]: 1 | AST, SGOT toxicity, Grade 2 [1, 6]: 1 | Anorexia, Grade 2 [1, 6]: 1 | Ataxia, Grade 3 [1, 6]: 1 | Bilirubin toxicity, Grade 2 [1, 6]: 1 | Constipation, Grade 2 [1, 6]: 1 | Creatinine toxicity, Grade 2 [1, 6]: 3 | Fatigue, Grade 3 [1, 6]: 2 | Febrile neutropenia, Grade 3 [1, 6]: 1 | Hyperglycemia, Grade 2 [1, 6]: 2 | Hypoalbuminemia, Grade 2 [1, 6]: 2 | Nausea, Grade 2 [1, 6]: 2 | Restless leg syndrome, Grade 2 [1, 6]: 1 | Syncope (fainting), Grade 3 [1, 6]: 1 | Vomiting, Grade 2 [1, 6]: 2 | Weight loss, Grade 2 [1, 6]: 1 | # DLTs ([1]; 1400 mg bid): 2 | DLT descriptions ([1]; 1400 mg bid): renal | # DLTs ([1]; 1600 mg bid): 2 ^* | DLT descriptions ([1]; 1600 mg bid): hepatic, renal ^* | maximum tolerated dose (MTD) ([1]; oral twice daily, days 1–7 and 15–21 of each 28-day cycle, first-cycle DLT): 1200 mg bid | dose limiting toxicities (MDS): headache, fatigue, confusion, and vision changes | Responses ([2]; 800 mg bid): 1 CMML patient cleared leukemic blasts | marrow blasts, change ([2]; 800 mg bid, one patient, over 3 cycles): from 36% to 10% | Responses ([2]; 1000 mg bid): 1 CR went to transplant | Responses ([2]; 1200 mg bid): 2 CRs, 1 marrow response (from 50%-7% blasts) | duration of CR ([2]; 1200 mg bid, individual CR patients): one month | Responses ([2]; 1400 mg bid): minor responses | decrease of bone marrow blasts ([2]; 1400 mg bid, two patients): ≥ 50% | complete remissions (CR) seen ([2]; all dose levels, 44 patients, 1000 mg and 1200 mg bid): 3 | complete responses in expansion group ([2]; expansion group, 7 patients at MTD 1200 mg bid): no complete responses | formal responses ([2]; lower dose levels (below 1000 mg bid)): No formal responses | DLT (solid tumor): grade 3 fatigue | duration of farnesyl transferase inhibition after administration (farnesyl transferase): seven days | protocol-defined maximum tolerated dose (MTD) (advanced cancer): not achieved | response at lowest dose level ([3]; 100 mg bid, 21-day continuous dosing): a CR at the lowest dose level | overall response rate ([3]; 34 patients, 21-day continuous dosing schedule): 29% | partial response, patients [4]: 10% | Accumulation Index, median ([5]; AUC12h Day 5 / AUC12h Day 1, 1200 mg bid): 1.2 and 1.23 | Accumulation Index ([5]; AUC12h Day 5 / AUC12h Day 1, 1200 mg bid, individual subjects 4-10): 1.23 and 0.91 and 2.40 and 1.55 | Accumulation Index, high [5, 7]: 1.37 | Accumulation Index, low [5, 7]: 0.97 | Accumulation Index, median [5, 7]: 1.17 | Accumulation Index ([5]; AUC12h Day 5 / AUC12h Day 1, 1400 mg bid, individual subjects 1-3): 1.37 and 0.97 | Cmin, high ([5]; Day 1, 1200 mg, plasma): 402 ng/mL | Cmin, low ([5]; Day 1, 1200 mg, plasma): 82 ng/mL | Cmin, median ([5]; Day 1, 1200 mg, plasma): 166 ng/mL | AUC12h [5, 8]: 3905 ng·h/mL | Cmax [5, 8]: 804 ng/mL and 1180 ng/mL and 479 ng/mL and 2300 ng/mL
